Tests used:
[1] = system: Mouse; assay: concentration in plasma after dosing; settings: 0.25 h; dosed: 2-Hydroxy-4-methoxybenzophenone; 50 mg/kg; iv; Female; B6C3F1
[2] = system: Rat; assay: concentration in plasma after dosing; settings: dosed: 2-Hydroxy-4-methoxybenzophenone, 100 mg/kg, oral, Male, F344
[3] = system: Rat; assay: concentration in plasma after dosing; settings: 6 h; dosed: 2-Hydroxy-4-methoxybenzophenone; 500 mg/kg; oral; Male; F344
[4] = system: Rat; assay: concentration in plasma after dosing; settings: dosed: 2-Hydroxy-4-methoxybenzophenone, 500 mg/kg, oral, Male, F344
[5] = system: Mouse; assay: concentration in plasma after dosing; settings: 3 h; dosed: 2-Hydroxy-4-methoxybenzophenone; 50 mg/kg; iv; Female; B6C3F1
[6] = system: Rat; assay: concentration in brain after dosing; settings: 1.5 h; dosed: alpha-Thujone; 50 mg/kg; oral; Female; Harlan Sprague Dawley
[7] = system: Rat; assay: concentration in brain after dosing; settings: 1.5 h; dosed: alpha-Thujone; 50 mg/kg; oral; Female; Harlan Sprague Dawley; remark: listed apart in the source
[8] = system: Rat; assay: concentration in plasma after dosing; settings: 2 min; dosed: alpha-Thujone; 25 mg/kg; oral; Female; Harlan Sprague Dawley
[9] = system: human; assay: concentration in blood after dosing; negative times count back from the end of exposure; settings: dosed: trichloroethylene, 100 ppm, inhalation, duration: 4 hr, person
Procedure, shortened: (§1)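 A PubMed search, classifier screening and manual review identified published in vivo toxicokinetic studies, which together with two structured collections supplied concentration-versus-time and amount-versus-time points. Points were mostly digitised from plot screenshots with WebPlotDigitizer, otherwise copied from tables. Dose, route, subject details and medium were hand-curated from each paper, and sampling and analytical methods are those of the sources, often unreported.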

[10] = system: Rat; assay: concentration in liver after dosing; settings: 12 h; dosed: Perfluorohexane-1-sulphonic acid – potassium salt; 16 mg/kg; oral; Female; Harlan Sprague Dawley
[11] = system: Rat; assay: concentration in brain after dosing; settings: 24 h; dosed: Perfluorohexane-1-sulphonic acid – potassium salt; 16 mg/kg; oral; Female; F344
[12] = system: Rat; assay: concentration in liver after dosing; settings: 24 h; dosed: Perfluorohexane-1-sulphonic acid – potassium salt; 16 mg/kg; oral; Female; F344
[13] = system: Rat; assay: concentration in liver after dosing; settings: 6 h; dosed: Perfluorohexane-1-sulphonic acid – potassium salt; 16 mg/kg; oral; Female; F344
[14] = system: Rat; assay: concentration in plasma after dosing; settings: dosed: Perfluorohexane-1-sulphonic acid – potassium salt, 4 mg/kg, oral, Male, F344
[15] = system: Rat; assay: concentration in plasma after dosing; settings: dosed: Pyridine, 25 mg/kg, oral, Female, Harlan Sprague-Dawley
[16] = system: Rat; assay: concentration in plasma after dosing; settings: 20 min; dosed: Pyridine; 10 mg/kg; oral; Female; Harlan Sprague-Dawley
[17] = system: Rat; assay: concentration in plasma after dosing; settings: 20 h; dosed: Pyridine; 25 mg/kg; oral; Male; F344
[18] = system: Rat; assay: concentration in plasma after dosing; settings: 0.25 h; dosed: Pyridine; 10 mg/kg; iv; Male; F344
[19] = system: Rat; assay: concentration in plasma after dosing; settings: dosed: Pyridine, 5 mg/kg, iv, Male, F344
[20] = system: Rat; assay: concentration in plasma after dosing; settings: 2 min; dosed: Methyleugenol; 37 mg/kg; oral; Female; F344/N
[21] = system: Mouse; assay: concentration in plasma after dosing; settings: dosed: 2,4-Dichlorophenoxyacetic acid, 5.2 mg/kg, oral, Male, B6C3F1
[22] = system: human; assay: amount in urine after dosing (mg cumulative excretion); settings: dosed: trichloroethylene, inhalation, duration: 8 hr
Procedure, shortened: as §1

[23] = system: Rat; assay: concentration in plasma after dosing; settings: 9 h; dosed: Primidone; 80 mg/kg; oral; Female; F344

O=C(c1ccccc1)c1ccc(O)cc1O [2,4-Dihydroxybenzophenone]
Settings	concentration in plasma [ng/mL]
[1]	1260
[3]	245
[5]	32.7

concentration in plasma [ng/mL]
Settings	0.25 h	4 h	10 h	10 min
[2]	91	43.8	–	–
[4]	–	–	203	55.1

CC(C)[C@]12CC(=O)[C@H](C)[C@H]1C2 [alpha-Thujone]
Settings	concentration in brain [ng/g]	concentration in plasma [ng/mL]
[6]	1360	–
[7]	1020	–
[8]	–	10.6

OCC(Cl)(Cl)Cl [trichloroethanol (free)]
[9]
Settings	concentration in blood [ng/mL]
0.2798 h	3060
0.518 h	2980
1.034 h	2890
2.025 h	2710
4.029 h	2290
5.972 h	2030
7.955 h	1690
9.937 h	1480
11.96 h	1270
13.96 h	1070
15.94 h	1010
17.94 h	738

[9], during exposure
Settings	concentration in blood [ng/mL]
-58 s	2860
-3.486 h	220
-3.013 h	632
-2.028 h	1480
-0.9832 h	2280

O=S(=O)([O-])C(F)(F)C(F)(F)C(F)(F)C(F)(F)C(F)(F)C(F)(F)F.[K+] [Perfluorohexane-1-sulphonic acid – potassium salt]
Settings	concentration in brain [ng/g]	concentration in liver [ng/g]
[10]	–	39800
[11]	1390	–
[12]	–	78000
[13]	–	87400

[14]
Settings	concentration in plasma [ng/mL]
1 h	23200
24 h	28900
864 h	9040

c1ccncc1 [Pyridine]
concentration in plasma [ng/mL]
Settings	0.5 h	1 h	8 h
[15]	–	21400	15200
[19]	3400	–	874

Settings	concentration in plasma [ng/mL]
[16]	3970
[17]	143
[18]	4870

C=CCc1ccc(OC)c(OC)c1 [Methyleugenol]
Settings	concentration in plasma [ng/mL]
[20]	308

O=C(O)COc1ccc(Cl)cc1Cl [2,4-Dichlorophenoxyacetic acid]
[21]
Settings	concentration in plasma [ng/mL]
0.25 h	12900
0.5 h	21100
2 h	18600
3 h	8140
4 h	8940
5 min	18900
6 h	2910
10 h	212

OCC(Cl)(Cl)Cl [trichloroethanol]
[22]
Settings	amount in urine
7.932 h, 97 ppm	111
7.949 h, 54 ppm	76.3
8.43 h, 97 ppm	104
8.618 h, 54 ppm	55.6
9.257 h, 97 ppm	96.4
23.71 h, 54 ppm	175
23.74 h, 97 ppm	288
24.11 h, 54 ppm	191
24.33 h, 97 ppm	255
24.69 h, 97 ppm	352
47.97 h, 97 ppm	393
47.99 h, 97 ppm	364
48.13 h, 97 ppm	417
49.69 h, 54 ppm	258
49.75 h, 54 ppm	291
71.65 h, 54 ppm	301
71.89 h, 54 ppm	323
72.02 h, 97 ppm	395
72.49 h, 97 ppm	431
72.5 h, 97 ppm	422
95.28 h, 54 ppm	314
95.43 h, 54 ppm	328
95.87 h, 97 ppm	444
95.88 h, 97 ppm	429
96.05 h, 97 ppm	408
119.38 h, 54 ppm	345
119.39 h, 54 ppm	327
119.52 h, 97 ppm	409
119.58 h, 97 ppm	452
119.67 h, 97 ppm	430
142.52 h, 54 ppm	348
142.61 h, 54 ppm	331
143.45 h, 97 ppm	458
143.64 h, 97 ppm	412
143.71 h, 97 ppm	433
166.64 h, 54 ppm	352
167.26 h, 97 ppm	433
167.33 h, 97 ppm	463
167.44 h, 97 ppm	411
191.64 h, 97 ppm	414
191.88 h, 97 ppm	432
192.11 h, 97 ppm	466

CCC1(c2ccccc2)C(=O)NCNC1=O [Primidone]
Settings	concentration in plasma [ng/mL]
[23]	21600

— EPA's CvTdb concentration-time database
